Test results reported in ChEMBL document CHEMBL3632558, “Synthesis, antimycobacterial and antibacterial activity of l-[(1R,2S)-2-fluorocyclopropyl]naphthyridone derivatives containing an oxime-functionalized pyrrolidine moiety” (2015).

Experiments:
Assay type in all cases: functional
Enterococcus faecalis [1] = assay: Antibacterial activity against Enterococcus faecalis 14-2 after 18 to 24 hrs
Method in brief: (§1)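 MIC by standard NCCLS reference procedure (M100-S11); lowest concentration of compound inhibiting visible bacterial growth after incubation at 35 °C for 18–24 h, read as complete inhibition of growth. Ciprofloxacin, levofloxacin and moxifloxacin run alongside as reference agents.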

Enterococcus faecium [2] = assay: Antibacterial activity against Enterococcus faecium 14-1 after 18 to 24 hrs; method in brief: as §1
Enterococcus faecium [3] = assay: Antibacterial activity against Enterococcus faecium 14-2 after 18 to 24 hrs; method in brief: as §1
Enterococcus faecium [4] = assay: Antibacterial activity against Enterococcus faecium 14-5 after 18 to 24 hrs; method in brief: as §1
Enterococcus faecium [5] = assay: Antibacterial activity against Enterococcus faecium 14-6 after 18 to 24 hrs; method in brief: as §1
[6] = tested on: Mycobacterium tuberculosis; assay: Antimycobacterial activity against Mycobacterium tuberculosis H37Rv ATCC 27294 by alamar blue assay
Method in brief: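 Microplate Alamar Blue Assay; MIC is the lowest concentration giving ≥90% reduction in fluorescence relative to the mean of replicate bacterium-only controls. MDR strain 6133 is resistant to isoniazid and rifampicin.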

Escherichia coli [7] = assay: Antibacterial activity against Escherichia coli ATCC 25922 after 18 to 24 hrs; method in brief: as §1
Escherichia coli [8] = assay: Antibacterial activity against ESBL-positive Escherichia coli 14-1 after 18 to 24 hrs; method in brief: as §1
Escherichia coli [9] = assay: Antibacterial activity against ESBL-positive Escherichia coli 14-2 after 18 to 24 hrs; method in brief: as §1
Escherichia coli [10] = assay: Antibacterial activity against Escherichia coli 14-1 after 18 to 24 hrs; method in brief: as §1
Escherichia coli [11] = assay: Antibacterial activity against Escherichia coli 14-2 after 18 to 24 hrs; method in brief: as §1
Klebsiella pneumoniae [12] = assay: Antibacterial activity against ESBL-positive Klebsiella pneumoniae 14-17 after 18 to 24 hrs; method in brief: as §1
Klebsiella pneumoniae [13] = assay: Antibacterial activity against ESBL-positive Klebsiella pneumoniae 14-18 after 18 to 24 hrs; method in brief: as §1
Klebsiella pneumoniae [14] = assay: Antibacterial activity against ESBL-positive Klebsiella pneumoniae 14-19 after 18 to 24 hrs; method in brief: as §1
Klebsiella pneumoniae [15] = assay: Antibacterial activity against Klebsiella pneumoniae 14-1 after 18 to 24 hrs; method in brief: as §1
Klebsiella pneumoniae [16] = assay: Antibacterial activity against Klebsiella pneumoniae 14-2 after 18 to 24 hrs; method in brief: as §1
Klebsiella pneumoniae [17] = assay: Antibacterial activity against Klebsiella pneumoniae 14-3 after 18 to 24 hrs; method in brief: as §1
Klebsiella pneumoniae [18] = assay: Antibacterial activity against Klebsiella pneumoniae 14-4 after 18 to 24 hrs; method in brief: as §1
Pseudomonas aeruginosa [19] = assay: Antibacterial activity against Pseudomonas aeruginosa ATCC 27853 after 18 to 24 hrs; method in brief: as §1
Pseudomonas aeruginosa [20] = assay: Antibacterial activity against Pseudomonas aeruginosa 14-9 after 18 to 24 hrs; method in brief: as §1
Pseudomonas aeruginosa [21] = assay: Antibacterial activity against Pseudomonas aeruginosa 14-14 after 18 to 24 hrs; method in brief: as §1
Pseudomonas aeruginosa [22] = assay: Antibacterial activity against Pseudomonas aeruginosa 14-15 after 18 to 24 hrs; method in brief: as §1
Pseudomonas aeruginosa [23] = assay: Antibacterial activity against Pseudomonas aeruginosa 14-16 after 18 to 24 hrs; method in brief: as §1
Pseudomonas aeruginosa [24] = assay: Antibacterial activity against Pseudomonas aeruginosa 14-19 after 18 to 24 hrs; method in brief: as §1
Staphylococcus aureus [25] = assay: Antibacterial activity against Staphylococcus aureus CMCC 26003 after 18 to 24 hrs; method in brief: as §1
Staphylococcus aureus [26] = assay: Antibacterial activity against methicillin-sensitive Staphylococcus aureus 14-1 after 18 to 24 hrs; method in brief: as §1
Staphylococcus aureus [27] = assay: Antibacterial activity against methicillin-sensitive Staphylococcus aureus 14-2 after 18 to 24 hrs; method in brief: as §1
Staphylococcus aureus [28] = assay: Antibacterial activity against methicillin-sensitive Staphylococcus aureus 14-3 after 18 to 24 hrs; method in brief: as §1
Staphylococcus aureus [29] = assay: Antibacterial activity against methicillin-sensitive Staphylococcus aureus 14-4 after 18 to 24 hrs; method in brief: as §1
Staphylococcus aureus [30] = assay: Antibacterial activity against methicillin-resistant Staphylococcus aureus 14-4 after 18 to 24 hrs
Staphylococcus aureus [31] = assay: Antibacterial activity against methicillin-resistant Staphylococcus aureus 14-5 after 18 to 24 hrs
[32] = tested on: Staphylococcus epidermidis; assay: Antibacterial activity against methicillin-sensitive Staphylococcus epidermidis 14-2 after 18 to 24 hrs; method in brief: as §1
[33] = tested on: Staphylococcus epidermidis; assay: Antibacterial activity against methicillin-resistant Staphylococcus epidermidis 14-21 after 18 to 24 hrs
[34] = tested on: Staphylococcus epidermidis; assay: Antibacterial activity against methicillin-resistant Staphylococcus epidermidis 14-22 after 18 to 24 hrs
[35] = tested on: Staphylococcus epidermidis; assay: Antibacterial activity against methicillin-resistant Staphylococcus epidermidis 14-37 after 18 to 24 hrs
[36] = tested on: Staphylococcus epidermidis; assay: Antibacterial activity against methicillin-resistant Staphylococcus epidermidis 14-39 after 18 to 24 hrs
Streptococcus pneumoniae = assay: Antibacterial activity against Streptococcus pneumoniae ATCC 19615 after 18 to 24 hrs; method in brief: as §1
Enterococcus faecalis [37] = assay: Antibacterial activity against Enterococcus faecalis 14-1 after 18 to 24 hrs; method in brief: as §1

CO/N=C1\CN(c2nc3c(cc2F)c(=O)c(C(=O)O)cn3[C@@H]2C[C@@H]2F)CC1(C)CN (stereo partly specified)
128 µg/mL: MIC (Klebsiella pneumoniae [14]) | MIC (Klebsiella pneumoniae [15]) | MIC (Klebsiella pneumoniae [17])
0.372 µg/mL: MIC90 [6]
0.03 µg/mL: MIC (Escherichia coli [7])
0.015 µg/mL: MIC (Staphylococcus aureus [27]) | MIC (Staphylococcus aureus [29]) | MIC (Streptococcus pneumoniae)
0.125 µg/mL: MIC (Enterococcus faecalis [1])
16 µg/mL: MIC [32]
> 128 µg/mL: MIC (Klebsiella pneumoniae [16])
8 µg/mL: MIC (Enterococcus faecium [5]) | MIC (Pseudomonas aeruginosa [21]) | MIC (Pseudomonas aeruginosa [22]) | MIC (Pseudomonas aeruginosa [23]) | MIC (Pseudomonas aeruginosa [24]) | MIC (Staphylococcus aureus [30]) | MIC [34] | MIC [35] | MIC [36]
< 0.008 µg/mL: MIC (Staphylococcus aureus [25]) | MIC (Staphylococcus aureus [28])
2 µg/mL: MIC (Enterococcus faecium [2]) | MIC (Enterococcus faecium [3]) | MIC (Pseudomonas aeruginosa [19]) | MIC (Staphylococcus aureus [26]) | MIC [33]
32 µg/mL: MIC (Escherichia coli [10]) | MIC (Escherichia coli [11]) | MIC (Enterococcus faecalis [37])
4 µg/mL: MIC (Enterococcus faecium [4]) | MIC (Escherichia coli [8]) | MIC (Klebsiella pneumoniae [12]) | MIC (Klebsiella pneumoniae [13]) | MIC (Pseudomonas aeruginosa [20]) | MIC (Staphylococcus aureus [31])
64 µg/mL: MIC (Escherichia coli [9]) | MIC (Klebsiella pneumoniae [18])

CCO/N=C1\CN(c2nc3c(cc2F)c(=O)c(C(=O)O)cn3[C@@H]2C[C@@H]2F)CC1(C)CN (stereo partly specified)
8 µg/mL: MIC (Enterococcus faecium [5]) | MIC (Pseudomonas aeruginosa [21]) | MIC (Pseudomonas aeruginosa [22]) | MIC (Pseudomonas aeruginosa [23]) | MIC (Pseudomonas aeruginosa [24]) | MIC [32] | MIC [35] | MIC [36] | MIC (Enterococcus faecalis [37])
0.333 µg/mL: MIC90 [6]
0.03 µg/mL: MIC (Enterococcus faecalis [1])
32 µg/mL: MIC (Escherichia coli [10]) | MIC (Escherichia coli [11])
4 µg/mL: MIC (Enterococcus faecium [4]) | MIC (Escherichia coli [8]) | MIC (Klebsiella pneumoniae [12]) | MIC (Klebsiella pneumoniae [13]) | MIC (Pseudomonas aeruginosa [20]) | MIC (Staphylococcus aureus [30]) | MIC (Staphylococcus aureus [31])
128 µg/mL: MIC (Escherichia coli [9]) | MIC (Klebsiella pneumoniae [14]) | MIC (Klebsiella pneumoniae [15]) | MIC (Klebsiella pneumoniae [16]) | MIC (Klebsiella pneumoniae [17]) | MIC (Klebsiella pneumoniae [18])
2 µg/mL: MIC (Enterococcus faecium [2]) | MIC (Enterococcus faecium [3]) | MIC (Pseudomonas aeruginosa [19]) | MIC (Staphylococcus aureus [26]) | MIC [33] | MIC [34]
< 0.008 µg/mL: MIC (Escherichia coli [7]) | MIC (Staphylococcus aureus [25]) | MIC (Staphylococcus aureus [27]) | MIC (Staphylococcus aureus [28]) | MIC (Staphylococcus aureus [29]) | MIC (Streptococcus pneumoniae)
